# The source made the active and inactive calls. The rule behind the calls is not given here.
# Columns and labels:
# [1] = Inhibition of human TERT expression in H1299 cells at 1 uM after 24 hrs by secreted alkaline phosphatase reporter gene assay relative to control; values are per cent of control; conditions: NCI-H1299
# [2] = Cytotoxicity against human H1299 cells assessed as cell growth at 100 uM after 48 hrs by MTT assay; assay type: functional; conditions: NCI-H1299, 48 h, read-out: Activity
# How it was run: (§1)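 H1299 non-small lung cancer cells were grown in RPMI 1640 with 10% FBS and penicillin/streptomycin at 37 °C in 5% CO2. About 2×10³ cells were seeded per well and held 24 h, then washed with PBS and given fresh medium. Compound, freshly dissolved in DMSO and diluted in complete medium, was added for 48 h. MTT was read at 550 nm after SDS/DMF lysis at 37 °C for 16 h. Values are from three experiments, untreated = 100%, ±SD.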
# H1299 [3] = assay: Inhibition of human telomerase in H1299 cell lysate at 10 uM by PCR-based telomeric repeat amplification protocol assay; assay type: cell-free
# How it was run: (§2)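 TRAP assay on telomerase-active H1299 cell extracts, with RNase A-treated extract as the negative control. Compound was preincubated with extract for 5 min at room temperature before the telomerase extension and PCR amplification. The initial screen used 10 µM, and IC50 came from a dose series.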
# [4] = Inhibition of human TERT expression in H1299 cells at 100 uM after 24 hrs by secreted alkaline phosphatase reporter gene assay relative to control; values are per cent of control; conditions: NCI-H1299
# [5] = Cytotoxicity against human H1299 cells assessed as cell growth at 1 uM after 48 hrs by MTT assay; assay type: functional; conditions: NCI-H1299, 48 h, read-out: Activity
# How it was run: as §1
# [6] = Inhibition of human TERT expression in H1299 cells at 10 uM after 24 hrs by secreted alkaline phosphatase reporter gene assay relative to control; values are per cent of control; conditions: NCI-H1299
# H1299 [7] = assay: Inhibition of human telomerase in H1299 cell lysate compound incubated post-telomerase extension by PCR-based telomeric repeat amplification protocol assay; assay type: cell-free
# How it was run: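 Modified TRAP assay (TRAP-M) to test for interference with Taq polymerase. Compound was added to H1299 extract reactions right after the telomerase extension step and before PCR amplification.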
# [8] = Cytotoxicity against human H1299 cells assessed as cell growth at 10 uM after 48 hrs by MTT assay; assay type: functional; conditions: NCI-H1299, 48 h, read-out: Activity
# How it was run: as §1
# [9] = (§3) Inhibition of human telomerase in H1299 cell lysate compound incubated for 5 mins prior to telomerase extension by PCR-based telomeric repeat amplification protocol assay; assay type: cell-free
# How it was run: as §2
# H1299 [10] = assay: as §3; assay type: cell-free
# How it was run: as §2
smiles,measurement,setting,value
CN(C)CCCCNCCC(=O)Nc1cccc2c1C(=O)c1c(NC(=O)CCNCCCCN(C)C)cccc1C2=O,"level, % of control",[1],121%
same,growth at 100 µM,[2],7%
same,inhibition,H1299 [3],Active
same,"level, % of control",[4],4%
same,growth at 1 µM,[5],98%
same,"level, % of control",[6],97%
same,inhibition,H1299 [7],Dose-dependent effect
same,growth at 10 µM,[8],74%
same,IC50,[9],6 µM
same,inhibition,H1299 [10],Dose-dependent effect
